{"source": "paper PMC11406440", "about": "(Food and chemical toxicology : an international journal …, 2024)", "key": {"[1]": {"test_system": "spleen cells", "test": "Spleen immune phenotyping by flow cytometry", "type": "in vivo, B6C3F1 mice", "details": "5% PFHxS, 28 days; mean ± SE", "how_it_was_run": "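Female B6C3F1 mice (5/group) received 25 μl/ear of acetone vehicle or 1.25, 2.5 or 5% w/v test compound on the dorsal surface of each ear, once daily for 28 days. They were euthanized about 24 h later. Single-cell suspensions were made from both auricular dLNs, half a spleen or one ear pinna. Cells were Fc-blocked (anti-CD16/32), stained with surface antibody cocktails and acquired on an LSR II, with FMO gating controls.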"}, "[2]": {"test_system": "ear", "test": "Skin", "type": "in vivo, B6C3F1 mice", "details": "28 days", "how_it_was_run": "(§1)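 Mice were dosed daily on both ears (25 μl/ear; acetone vehicle or 1.25, 2.5, 5% w/v) for 28 days. Half an ear pinna or the caudate liver lobe was homogenized in Buffer RLT, and total RNA was column-isolated with DNase treatment. TaqMan qPCR gave relative fold change (2−ΔΔCT) versus vehicle controls, normalized to β-actin. Liver used 4–5 mice/group, one-way ANOVA/Dunnett or Kruskal-Wallis/Dunn.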"}, "[3]": {"test_system": "NK cell function", "test": "NK assay", "type": "in vivo, mice", "details": "any effector to target ratios"}, "[4]": {"details": "14-days of 3 mg/kg/day oral exposure; ref Chang et al., 2018; cited from earlier work"}, "[5]": {"test_system": "IgM response to SRBC", "test": "Spleen IgM response to SRBC", "type": "in vivo, B6C3F1 mice", "details": "10 days", "how_it_was_run": "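B6C3F1 mice, 5/group, dosed topically on dorsal surface of each ear (25 μl/ear) with acetone vehicle or test compound at 0.625, 1.25, 2.5% w/v once daily for 10 consecutive days. SRBC 7.5 × 10^7 i.v. given 4 days before CO2 euthanasia. Spleen cells plated at 1:30 and 1:120 in agar/DEAE-dextran with SRBC and guinea pig complement, 3 h at 37 °C. Plaques counted per 10^6 cells and per spleen. Mean ± SE.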"}, "[6]": {"test": "PFHxS concentration in serum and urine after dermal exposure", "type": "in vivo, B6C3F1 mice", "details": "28 days; for Urine PFHxS concentration: 5 pooled samples; for PFHxS serum concentration: 24 h after last exposure", "how_it_was_run": "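Mice received 25 μl/ear of acetone or 1.25, 2.5, 5% w/v test compound on both ears daily for 28 days. About 24 h after the last exposure, serum was taken by cardiac puncture (5 mice/group) and urine was pooled per group. Analysis was solid-phase extraction with LC/MS/MS (BEH C18, EPA method 537), linear isomer only. Serum was compared with vehicle by one-way ANOVA.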"}, "[7]": {"test_system": "liver", "test": "Liver gene expression", "type": "in vivo, B6C3F1 mice", "how_it_was_run": "as §1"}, "[8]": {"details": "PFHxS exposure, 28 days (discussion, approximate)"}, "[9]": {"details": "all three concentrations of PFHxS, 28 days"}}, "data": [{"compound": "O=S(=O)(O)C(F)(F)C(F)(F)C(F)(F)C(F)(F)C(F)(F)C(F)(F)F", "note": "[PFHxS, Perfluorohexane sulfonic acid]", "values": [{"measurement": "Spleen CD11b+ number", "setting": "[1]", "result": "0.93 ± 0.15 x 10^6"}, {"measurement": "Spleen CD86 B-cells", "setting": "[1]", "result": "302.60 ± 14.79", "unit": "MFI"}, {"measurement": "Spleen CD86 DCs", "setting": "[1]", "result": "1754.60 ± 67.69", "unit": "MFI"}, {"measurement": "Spleen Cellularity", "setting": "[1]", "result": "3.68 ± 0.45 x 10^7"}, {"measurement": "Spleen Dendritic Cells frequency", "setting": "[1]", "result": "3.34 ± 0.31", "unit": "%"}, {"measurement": "Spleen Dendritic Cells number", "setting": "[1]", "result": "1.26 ± 0.20 x 10^6"}, {"measurement": "Spleen MHCII B-cells", "setting": "[1]", "result": "1093.20 ± 94.51", "unit": "MFI"}, {"measurement": "Spleen MHCII DCs", "setting": "[1]", "result": "3854.60 ± 88.79", "unit": "MFI"}, {"measurement": "Spleen NK frequency", "setting": "[1]", "result": "1.71 ± 0.17", "unit": "%"}, {"measurement": "Spleen NK number", "setting": "[1]", "result": "6.35 ± 0.96 x 10^5"}, {"measurement": "Spleen Neutrophils frequency", "setting": "[1]", "result": "2.51 ± 0.34", "unit": "%"}, {"measurement": "Spleen Neutrophils number", "setting": "[1]", "result": "9.14 ± 1.54 x 10^5"}, {"measurement": "Skin Serpine1 gene expression, fold increase", "setting": "[2]; 1.25% PFHxS", "result": 3, "unit": "fold"}, {"measurement": "Skin Il-1β gene expression", "setting": "[2]; 1.25-5% PFHxS", "result": "no significant changes"}, {"measurement": "Skin Pparα gene expression", "setting": "[2]; 1.25-5% PFHxS", "result": "no change"}, {"measurement": "Skin barrier gene Flg2 expression", "setting": "[2]; 1.25-5% PFHxS", "result": "No changes"}, {"measurement": "Skin barrier gene Itgbl1 expression", "setting": "[2]; 1.25-5% PFHxS", "result": "No changes"}, {"measurement": "Skin barrier gene Krt10 expression", "setting": "[2]; 1.25-5% PFHxS", "result": "No changes"}, {"measurement": "Skin barrier gene Krt14 expression", "setting": "[2]; 1.25-5% PFHxS", "result": "No changes"}, {"measurement": "Skin Serpine1 gene expression, fold increase", "setting": "[2]; 2.5% PFHxS", "result": 4, "unit": "fold"}, {"measurement": "Skin barrier gene Lor expression", "setting": "[2]; 2.5%, 5% PFHxS", "result": "Increases"}, {"measurement": "Skin Cxcl1 gene expression, fold increase", "setting": "[2]; 5% PFHxS", "result": 5, "unit": "fold"}, {"measurement": "Skin Il-6 gene expression, fold increase", "setting": "[2]; 5% PFHxS", "result": 2, "unit": "fold"}, {"measurement": "Skin Pparγ gene expression", "setting": "[2]; 5% PFHxS", "result": "decrease"}, {"measurement": "Skin Pparδ gene expression", "setting": "[2]; 5% PFHxS", "result": "increase"}, {"measurement": "Skin S100a8 gene expression, fold increase", "setting": "[2]; 5% PFHxS", "result": 9, "unit": "fold"}, {"measurement": "Skin Serpine1 gene expression, fold increase", "setting": "[2]; 5% PFHxS", "result": 4, "unit": "fold"}, {"measurement": "Skin Tslp gene expression, fold increase", "setting": "[2]; 5% PFHxS", "result": 33, "unit": "fold"}, {"measurement": "Skin barrier gene Flg expression", "setting": "[2]; 5% PFHxS", "result": "Increases"}, {"measurement": "NK cell function", "setting": "[3]", "result": "No significant decreases"}, {"measurement": "Serum concentration", "setting": "[4]", "result": 180, "unit": "µg/mL"}, {"measurement": "Decrease in specific IgM activity against SRBC (PFC/10^6 cells) vs vehicle", "setting": "[5]; 1.25% PFHxS dermal", "result": 50.7, "unit": "%"}, {"measurement": "Decrease in total IgM activity against SRBC (PFC/spleen) vs vehicle", "setting": "[5]; 1.25% PFHxS dermal", "result": 57.9, "unit": "%"}, {"measurement": "Decrease in specific IgM activity against SRBC (PFC/10^6 cells) vs vehicle", "setting": "[5]; 2.5% PFHxS dermal", "result": 49.9, "unit": "%"}, {"measurement": "Decrease in total IgM activity against SRBC (PFC/spleen) vs vehicle", "setting": "[5]; 2.5% PFHxS dermal", "result": 60.3, "unit": "%"}, {"measurement": "Urine PFHxS concentration", "setting": "[6]; 1.25% PFHxS dermal", "result": 43, "unit": "µg/mL"}, {"measurement": "PFHxS serum concentration", "setting": "[6]; 1.25% PFHxS dermal", "result": 440, "unit": "µg/mL"}, {"measurement": "Urine PFHxS concentration", "setting": "[6]; 2.5% PFHxS dermal", "result": 120, "unit": "µg/mL"}, {"measurement": "PFHxS serum concentration", "setting": "[6]; 2.5% PFHxS dermal", "result": 608, "unit": "µg/mL"}, {"measurement": "Urine PFHxS concentration", "setting": "[6]; 5% PFHxS dermal", "result": 130, "unit": "µg/mL"}, {"measurement": "PFHxS serum concentration", "setting": "[6]; 5% PFHxS dermal", "result": 656, "unit": "µg/mL"}, {"measurement": "Liver Cyp7a1 gene expression", "setting": "[7]; 1.25% PFHxS, 28 days", "result": "Decreases"}, {"measurement": "Liver Pparδ gene expression", "setting": "[7]; 1.25% and 2.5% PFHxS, 28 days", "result": "decrease"}, {"measurement": "Liver Pparγ gene expression", "setting": "[7]; 1.25% and 5% PFHxS, 28 days", "result": "increase"}, {"measurement": "Liver Pparα gene expression", "setting": "[7]; 1.25-5% PFHxS, 28 days", "result": "No change"}, {"measurement": "Liver Apoa1 gene expression", "setting": "[7]; 2.5% PFHxS, 28 days", "result": "Decreases"}, {"measurement": "Liver Serpine1 gene expression, fold increase", "setting": "[7]; 2.5% PFHxS, 28 days", "result": 52, "unit": "fold"}, {"measurement": "Liver Acox1 gene expression, fold increase", "setting": "[7]; 5% PFHxS, 28 days", "result": 6.7, "unit": "fold"}, {"measurement": "Liver Avpr1a gene expression", "setting": "[7]; 5% PFHxS, 28 days", "result": "Decreases"}, {"measurement": "Liver Cd36 gene expression, fold increase", "setting": "[7]; 5% PFHxS, 28 days", "result": 23, "unit": "fold"}, {"measurement": "Liver Cpt1b gene expression, fold increase", "setting": "[7]; 5% PFHxS, 28 days", "result": 33, "unit": "fold"}, {"measurement": "Liver Cyp4a10 gene expression, fold increase", "setting": "[7]; 5% PFHxS, 28 days", "result": 22, "unit": "fold"}, {"measurement": "Liver Ehhadh gene expression, fold increase", "setting": "[7]; 5% PFHxS, 28 days", "result": 61, "unit": "fold"}, {"measurement": "Liver Lpl gene expression, fold increase", "setting": "[7]; 5% PFHxS, 28 days", "result": 30, "unit": "fold"}, {"measurement": "Liver Pla2g12a gene expression, fold increase", "setting": "[7]; 5% PFHxS, 28 days", "result": 16, "unit": "fold"}, {"measurement": "Liver Acox1 gene expression, fold increase", "setting": "[7]; [8]", "result": "~ 6 fold"}, {"measurement": "Liver Ehhadh gene expression, fold increase", "setting": "[7]; [8]", "result": "~ 50 fold"}, {"measurement": "Liver Cd36 gene expression, fold increase", "setting": "[7]; [9]", "result": "~ 25 fold"}, {"measurement": "Liver Lpl gene expression, fold increase", "setting": "[7]; [9]", "result": "~ 25 fold"}]}]}
